ChEMBL document CHEMBL3102734, “Inhibition of LOX by flavonoids: a structure-activity relationship study” (Eur J Med Chem, 2014)
Calls of active or inactive are those of the source. The calls are words filed in the database; no cut-off is given here.

Columns and labels:
[1] = target: T1, Seed linoleate 13S-lipoxygenase-1 (Glycine max) (UniProt P08170); assay: Binding affinity to soybean LOX-1 at 1248 uM by STD-[1H] NMR spectroscopic analysis
T1 sequence (whole entry): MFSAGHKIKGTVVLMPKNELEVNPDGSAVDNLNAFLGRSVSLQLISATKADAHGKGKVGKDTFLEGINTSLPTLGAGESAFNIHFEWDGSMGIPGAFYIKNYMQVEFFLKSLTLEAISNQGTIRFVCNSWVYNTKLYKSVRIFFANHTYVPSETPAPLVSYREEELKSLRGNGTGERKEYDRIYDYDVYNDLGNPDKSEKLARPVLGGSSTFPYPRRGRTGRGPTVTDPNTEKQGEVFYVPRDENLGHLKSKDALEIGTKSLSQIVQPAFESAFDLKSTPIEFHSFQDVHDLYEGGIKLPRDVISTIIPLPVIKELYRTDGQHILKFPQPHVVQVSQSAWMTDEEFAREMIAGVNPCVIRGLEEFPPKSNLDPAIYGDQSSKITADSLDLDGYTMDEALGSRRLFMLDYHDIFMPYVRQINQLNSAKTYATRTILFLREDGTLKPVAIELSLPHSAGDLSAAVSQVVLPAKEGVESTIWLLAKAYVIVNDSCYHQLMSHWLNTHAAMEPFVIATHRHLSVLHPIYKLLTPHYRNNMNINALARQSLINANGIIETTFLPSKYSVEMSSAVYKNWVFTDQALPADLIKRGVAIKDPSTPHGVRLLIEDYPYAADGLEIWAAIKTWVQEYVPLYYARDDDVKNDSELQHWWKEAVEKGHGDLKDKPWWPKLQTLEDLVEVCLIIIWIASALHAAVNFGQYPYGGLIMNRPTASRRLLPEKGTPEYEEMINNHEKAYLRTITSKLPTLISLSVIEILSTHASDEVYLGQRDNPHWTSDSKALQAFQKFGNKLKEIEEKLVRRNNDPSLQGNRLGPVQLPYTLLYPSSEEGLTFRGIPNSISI
Method in brief: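 STD-1H NMR at 37 °C, 600 MHz, cryoprobe. Lyophilized soybean LOX-1 in Tris buffer (20 mM Tris, 7 mM (NH4)2SO4, 3.5 mM MgCl2, 0.3 mM DTT in D2O, pH 9.0). Ligand added from a 16.6 mM DMSO-d6 stock. Final concentrations: LOX 4 μM, ligand 1248 μM, ratio 300:1. On-resonance saturation at 1.0 ppm; off-resonance reference at 20000 Hz.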

[2] = target: T2, Seed linoleate 13S-lipoxygenase-1 (Glycine max, UniProt P08170); assay: Mixed noncompetitive type inhibition of soybean LOX-1 using linoleic acid as substrate preincubated for 5 mins followed by substrate addition by Lineweaver-Burk plot analysis
T2 sequence (P08170 whole entry): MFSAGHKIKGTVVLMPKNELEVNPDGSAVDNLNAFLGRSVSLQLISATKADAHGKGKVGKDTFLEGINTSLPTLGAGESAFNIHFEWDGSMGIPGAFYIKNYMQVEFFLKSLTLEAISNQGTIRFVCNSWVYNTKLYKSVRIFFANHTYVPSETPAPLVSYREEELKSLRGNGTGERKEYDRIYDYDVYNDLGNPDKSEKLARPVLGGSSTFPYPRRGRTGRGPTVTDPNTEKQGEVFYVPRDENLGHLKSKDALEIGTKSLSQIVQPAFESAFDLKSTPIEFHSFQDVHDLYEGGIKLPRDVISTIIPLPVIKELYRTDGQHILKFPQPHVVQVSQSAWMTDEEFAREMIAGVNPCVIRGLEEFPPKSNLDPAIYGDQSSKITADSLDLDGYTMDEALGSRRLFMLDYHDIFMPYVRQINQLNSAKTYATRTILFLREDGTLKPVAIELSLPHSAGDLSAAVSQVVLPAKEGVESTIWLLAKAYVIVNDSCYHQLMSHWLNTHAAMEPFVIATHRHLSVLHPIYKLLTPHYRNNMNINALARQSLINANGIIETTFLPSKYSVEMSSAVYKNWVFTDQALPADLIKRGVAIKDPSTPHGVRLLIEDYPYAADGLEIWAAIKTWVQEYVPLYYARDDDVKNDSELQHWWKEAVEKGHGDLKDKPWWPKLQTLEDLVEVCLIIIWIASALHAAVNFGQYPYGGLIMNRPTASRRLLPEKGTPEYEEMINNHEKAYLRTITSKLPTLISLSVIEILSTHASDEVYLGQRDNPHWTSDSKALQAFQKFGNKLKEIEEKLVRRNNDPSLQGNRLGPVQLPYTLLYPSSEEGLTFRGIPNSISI
Method in brief: (§1)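 Soybean LOX-1 (supplied lyophilized) kinetic assay. Enzyme pre-incubated with inhibitor 5 min, then linoleic acid added. Conversion to the cis,trans-hydroperoxide followed at 234 nm at 30 °C with continuous soft shaking. Readings every 30 s for 10 min; rate taken as the 0–3 min slope. Three inhibitor concentrations tested against three substrate concentrations. Inhibition type assigned by nonlinear Michaelis–Menten fitting and Lineweaver–Burk plots. At least four experiments, each in triplicate.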

[3] = target: T3, Polyunsaturated fatty acid 5-lipoxygenase (Homo sapiens) (UniProt P09917); assay: Inhibition of 5-LOX-mediated LTB4 production in human neutrophils using arachidonic acid as substrate at 40 uM preincubated for 10 mins followed by substrate addition measured after 8 mins by enzyme immunoassay relative to control
T3 sequence (whole entry): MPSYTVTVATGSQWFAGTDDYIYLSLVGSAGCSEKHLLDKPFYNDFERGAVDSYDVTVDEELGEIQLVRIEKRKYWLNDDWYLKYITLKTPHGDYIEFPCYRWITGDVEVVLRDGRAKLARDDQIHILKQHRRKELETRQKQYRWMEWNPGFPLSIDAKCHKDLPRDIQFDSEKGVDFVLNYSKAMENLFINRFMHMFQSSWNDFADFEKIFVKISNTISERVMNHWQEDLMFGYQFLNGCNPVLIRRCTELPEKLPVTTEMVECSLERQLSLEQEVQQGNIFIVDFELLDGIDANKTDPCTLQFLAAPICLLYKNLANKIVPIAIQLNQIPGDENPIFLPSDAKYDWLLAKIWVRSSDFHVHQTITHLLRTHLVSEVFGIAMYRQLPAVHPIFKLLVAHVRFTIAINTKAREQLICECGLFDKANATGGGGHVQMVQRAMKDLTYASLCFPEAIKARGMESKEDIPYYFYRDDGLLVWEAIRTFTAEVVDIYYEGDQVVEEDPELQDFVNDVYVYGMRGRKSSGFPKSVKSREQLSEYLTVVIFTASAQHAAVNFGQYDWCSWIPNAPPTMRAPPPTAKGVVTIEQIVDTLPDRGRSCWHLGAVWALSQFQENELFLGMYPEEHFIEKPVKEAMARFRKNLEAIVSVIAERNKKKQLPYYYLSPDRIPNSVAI
Method in brief: (§2)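 Isolated human neutrophils held in HBSS on ice; viability checked by trypan blue. Cells at 3.5×10^6 cells/mL equilibrated 10 min at 37 °C. Flavonoids (0.15–40 μM) pre-incubated 10 min, then A23187 (5 μM) plus arachidonic acid (10 μg/mL) added for 8 min. Stopped with cold methanol and centrifuged 13,000 g, 1 min, 4 °C. LTB4 measured by EIA and expressed as % inhibition of control. NDGA (1 μM) positive control. At least three experiments.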

[4] = target: T3, Polyunsaturated fatty acid 5-lipoxygenase (Homo sapiens); assay: Inhibition of 5-LOX-mediated LTB4 production in human neutrophils using arachidonic acid as substrate at 0.15 to 40 uM preincubated for 10 mins followed by substrate addition measured after 8 mins by enzyme immunoassay relative to control; method in brief: as §2
[5] = target: T2, Seed linoleate 13S-lipoxygenase-1; assay: Uncompetitive inhibition of soybean LOX-1 using linoleic acid as substrate preincubated for 5 mins followed by substrate addition by Lineweaver-Burk plot analysis
Method in brief: as §1, with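 “added.” for “added. Conversion to the cis,trans-hydroperoxide followed at 234 nm at 30 °C with continuous soft shaking.”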

[6] = target: T4, Polyunsaturated fatty acid 5-lipoxygenase (Homo sapiens, UniProt P09917); assay: Inhibition of 5-LOX-mediated LTB4 production in human neutrophils using arachidonic acid as substrate preincubated for 10 mins followed by substrate addition measured after 8 mins by enzyme immunoassay
T4 sequence (P09917 whole entry): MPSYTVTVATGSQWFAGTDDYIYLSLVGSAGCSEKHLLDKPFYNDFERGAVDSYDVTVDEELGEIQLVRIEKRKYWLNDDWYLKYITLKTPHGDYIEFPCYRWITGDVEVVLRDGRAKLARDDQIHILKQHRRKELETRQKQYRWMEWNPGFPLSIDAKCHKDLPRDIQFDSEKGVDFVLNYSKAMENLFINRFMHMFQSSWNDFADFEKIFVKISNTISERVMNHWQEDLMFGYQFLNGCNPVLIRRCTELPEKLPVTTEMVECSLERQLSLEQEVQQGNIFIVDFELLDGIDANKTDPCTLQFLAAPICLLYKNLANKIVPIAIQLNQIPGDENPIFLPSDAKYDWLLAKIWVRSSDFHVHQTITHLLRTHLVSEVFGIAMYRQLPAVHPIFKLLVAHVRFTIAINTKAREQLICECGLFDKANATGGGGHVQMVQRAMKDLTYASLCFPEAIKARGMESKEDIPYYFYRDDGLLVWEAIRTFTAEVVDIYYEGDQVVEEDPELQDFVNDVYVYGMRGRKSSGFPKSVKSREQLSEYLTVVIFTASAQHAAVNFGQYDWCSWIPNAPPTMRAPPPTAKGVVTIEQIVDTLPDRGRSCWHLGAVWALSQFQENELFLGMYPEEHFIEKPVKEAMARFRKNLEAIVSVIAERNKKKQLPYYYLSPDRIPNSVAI
Method in brief: as §2, with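 “blue.” for “blue. Cells at 3.5×10^6 cells/mL equilibrated 10 min at 37 °C.”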

Compound	Activity [1]	Ki [2]	inhibition [3]	inhibition [4]	Ki [5]	IC50 [6]
O=c1cc(-c2ccccc2)oc2cc(O)cc(O)c12 [CHRYSIN]	Active	19.4 µM	< 50%	–	–	–
O=c1cc(-c2ccccc2)oc2cccc(O)c12	–	–	–	inactive	–	–
O=c1cc(-c2ccc(O)c(O)c2)oc2cc(O)cc(O)c12 [LUTEOLIN]	Active	–	–	–	122 µM	1.6 µM
